According to ChEMBL document CHEMBL2069277, “Small molecules that regulate zymosan phagocytosis of macrophage through deactivation of Rho GTPases” (Bioorg Med Chem, 2012):
One block for each molecule: values may come before it. Activity calls are given as the source filed them. The calls are words filed in the database; no cut-off is given here.

Columns and labels:
RAW264.7 [1] = assay: Inhibition of zymosan phagocytosis in mouse RAW264.7 cells at 10 uM preincubated before zymosan addition by flow cytometry; assay type: functional, cell-based
Outline: (§1)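 CD11b+ peritoneal macrophages (4 × 10^6/well) or RAW264.7 cells (2 × 10^6/well) were adhered 2 h and pretreated 30 min (5, 10, 20 µM; screen at 10 µM). Cells were scraped, washed, and incubated with FITC-zymosan (5 particles/cell) for 1 h at 37 °C. After washing, uptake was read by flow cytometry as a phagocytic index relative to untreated cells. Cytochalasin D 5 µM was the control.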

[2] = system: Peritoneal macrophage cell; assay: Effect on TLR6 mRNA expression in C57BL/6 mouse CD11b(+) peritoneal macrophages at 20 uM preincubated for 30 mins before zymosan exposure for 6 hrs by real-time PCR
[3] = system: Peritoneal macrophage cell; assay: Effect on Dectin-1 mRNA expression in C57BL/6 mouse CD11b(+) peritoneal macrophages at 20 uM preincubated for 30 mins before zymosan exposure for 6 hrs by real-time PCR
RAW264.7 [4] = assay: Toxicity in zymosan-induced mouse RAW264.7 cells at 5 to 20 uM preincubated before zymosan addition; assay type: cell-based; settings: raw264.7, 20 µM
[5] = system: Peritoneal macrophage cell; assay: Effect on TLR1 mRNA expression in C57BL/6 mouse CD11b(+) peritoneal macrophages at 20 uM preincubated for 30 mins before zymosan exposure for 6 hrs by real-time PCR
RAW264.7 [6] = assay: Reduction in GTP-bound Rac2 protein expression in mouse RAW264.7 cells at 20 uM preincubated for 20 mins before zymosan exposure for 15 mins by Western blot based pull down assay; assay type: functional, cell-based
Outline: (§2)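 RAW264.7 cells were pretreated with 20 µM (20 min for Rac1 and Rac2; 5 min for Cdc42), then given zymosan 200 µg/ml for 15 min. GTP-bound Rac1, Rac2 and Cdc42 were pulled down with an active pull-down kit and western blotted. Bands were quantified by densitometry and normalized to β-actin.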

RAW264.7 [7] = assay: Reduction in GTP-bound Rac1 protein expression in mouse RAW264.7 cells at 20 uM preincubated for 20 mins before zymosan exposure for 15 mins by Western blot based pull down assay; assay type: functional, cell-based; outline: as §2
[8] = system: Peritoneal macrophage cell; assay: Effect on TLR2 mRNA expression in C57BL/6 mouse CD11b(+) peritoneal macrophages at 20 uM preincubated for 30 mins before zymosan exposure for 6 hrs by real-time PCR
RAW264.7 [9] = assay: Inhibition of zymosan phagocytosis in mouse RAW264.7 cells preincubated before zymosan addition by flow cytometry; assay type: functional, cell-based; outline: as §1
RAW264.7 [10] = assay: Reduction in GTP-bound Cdc42 protein expression in mouse RAW264.7 cells at 20 uM preincubated for 5 mins before zymosan exposure for 15 mins by Western blot based pull down assay; assay type: functional, cell-based; outline: as §2
[11] = system: Peritoneal macrophage cell; assay: Inhibition of zymosan phagocytosis in C57BL/6 mouse CD11b(+) peritoneal macrophages preincubated before zymosan addition by flow cytometry; assay type: functional, cell-based; outline: as §1
[12] = Toxicity in zymosan-induced C57BL/6 mouse CD11b(+) peritoneal macrophages at 5 to 20 uM preincubated before zymosan addition; assay type: cell-based; settings: peritoneal macrophage cell
[13] = system: Peritoneal macrophage cell; assay: Inhibition of zymosan phagocytosis in C57BL/6 mouse CD11b(+) peritoneal macrophages at 20 uM preincubated before zymosan addition by flow cytometry; assay type: functional, cell-based; outline: as §1
Mus musculus = species on record: Mus musculus; assay: Inhibition of zymosan-induced PI3K in C57BL/6 mouse CD11b(+) peritoneal macrophages assessed as reduction in AKT Ser473 phosphorylation at 20 uM preincubated for 15 mins before zymosan exposure for 30 mins by Western blot
Outline: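 CD11b+ peritoneal macrophages from male C57BL/6 mice (thioglycollate-elicited; cells pooled from twenty mice) were pretreated with 20 µM for 15 min, then given zymosan 200 µg/ml for 30 min. Western blot for phospho-Akt (Ser473) and total Akt. p-Akt was quantified by densitometry and expressed as fold change.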

SMILES: CCCOc1ccc(-c2cccc(C(=O)NCCN(CC)CC)c2)cc1
inhibition (RAW264.7 [1]): inactive

SMILES: CCCOc1ccc(-c2cccc(C(=O)NCCCN3CCOCC3)c2)cc1
inhibition (RAW264.7 [1]): inactive

SMILES: CCCOc1ccc(-c2cccc(C(=O)NCCCN(CC)CC)c2)cc1
Activity [2]: inactive
Activity [3]: inactive
Activity (RAW264.7 [4]): Non-toxic
Activity [5]: inactive
Activity (RAW264.7 [6]): Active
Activity (RAW264.7 [7]): Active
Activity [8]: inactive
inhibition (RAW264.7 [9]): Dose-dependent effect
Activity (RAW264.7 [10]): Active
inhibition [11]: Dose-dependent effect
Activity [12]: Non-toxic

inhibition (Mus musculus): Active
SMILES: O=c1cc(N2CCOCC2)oc2c(-c3ccccc3)cccc12
inhibition [13]: inactive

SMILES: CCCOc1ccc(-c2cccc(C(=O)NCCCN(C)C)c2)cc1
inhibition (RAW264.7 [1]): Active

SMILES: CCCOc1ccc(-c2cccc(C(=O)NCCCN3CCCC3)c2)cc1
inhibition (RAW264.7 [1]): Active

SMILES: CCCOc1ccc(-c2cccc(C(=O)NCCCN3CCCCC3)c2)cc1
inhibition (RAW264.7 [1]): Active

SMILES: CCCNC(=O)c1cccc(-c2ccc(OCCC)cc2)c1
inhibition (RAW264.7 [1]): Active
